Data set [1] concerns the target 72 kDa type IV collagenase (Homo sapiens) (UniProt P08253). Description: Inhibition of MMP-2 activity in human HT1080 cells at 10 uM by gelatin zymography. It is filed as cell-based. To be noted: HT-1080. Summed up:
(§1)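 HT1080 human fibrosarcoma cells grown in DMEM with 10% FBS; cells treated with compound, 0.5% DMSO as vehicle control, dose series 2.5–10 µM. Conditioned media run on 10% polyacrylamide/0.4% SDS gels containing 2 mg/ml gelatin, non-reducing, 120 V 150 min. Gels washed in 2.5% Triton X-100 30 min, developed overnight at 37 °C (50 mM Tris–HCl pH 7.6, 200 mM NaCl, 5 mM CaCl2, 0.2% Brij-35). Bands quantified densitometrically as % inhibition; triplicates, three independent experiments.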

The target is the same in data set [2]. Description: Inhibition of MMP-2 activity in human HT1080 cells by gelatin zymography. To be noted: HT-1080. It is filed as cell-based. The essentials: as §1
Data set [3] addresses Matrix metalloproteinase-9 (Homo sapiens) (UniProt P14780). The experiment in a line: Inhibition of MMP-9 activity in human HT1080 cells by gelatin zymography. The class given is cell-based. As to conditions: HT-1080. The essentials:
as §1

For data set [4], the target named is 72 kDa type IV collagenase (Homo sapiens) (UniProt P08253). Description: Inhibition of MMP-2 activity in human HT1080 cells at 5 uM by gelatin zymography. It is filed as cell-based. To be noted: HT-1080. Summed up: as §1
Sequence of 72 kDa type IV collagenase (Homo sapiens) (P08253 110-660 limits assumed): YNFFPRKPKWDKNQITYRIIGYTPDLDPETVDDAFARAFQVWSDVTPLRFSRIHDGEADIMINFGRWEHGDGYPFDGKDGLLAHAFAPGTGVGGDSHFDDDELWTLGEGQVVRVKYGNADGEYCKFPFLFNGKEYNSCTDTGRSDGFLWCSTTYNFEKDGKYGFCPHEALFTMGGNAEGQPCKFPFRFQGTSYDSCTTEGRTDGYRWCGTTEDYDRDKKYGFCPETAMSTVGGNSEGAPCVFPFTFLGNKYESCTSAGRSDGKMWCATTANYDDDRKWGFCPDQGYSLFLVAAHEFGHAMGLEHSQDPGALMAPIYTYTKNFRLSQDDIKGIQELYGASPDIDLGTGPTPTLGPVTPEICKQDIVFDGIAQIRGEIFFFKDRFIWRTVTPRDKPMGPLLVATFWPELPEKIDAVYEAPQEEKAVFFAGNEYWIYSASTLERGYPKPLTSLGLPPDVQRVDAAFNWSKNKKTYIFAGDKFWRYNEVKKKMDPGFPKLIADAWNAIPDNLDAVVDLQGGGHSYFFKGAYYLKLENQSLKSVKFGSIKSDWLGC
In data set [5] the target is Matrix metalloproteinase-9 (Homo sapiens) (UniProt P14780). Description: Inhibition of MMP-9 activity in human HT1080 cells at 5 uM by gelatin zymography. The class given is cell-based. As to conditions: HT-1080. The essentials:
as §1

For data set [6] the target is unchanged. Description: Inhibition of MMP-9 activity in human HT1080 cells at 10 uM by gelatin zymography. It is filed as cell-based. To be noted: HT-1080. Summed up:
as §1

Data set [7] in a line: Cytotoxicity against human HT1080 cells up to 7.5 uM. It is filed as cell-based. As to conditions: ht-1080.
The target in data set [8] is Matrix metalloproteinase 2/9 (Homo sapiens) (UniProt P08253+P14780). Description: Inhibition of MMP2/9 in human HT1080 cells assessed as reduction in degradation of fluorescien gelatin at 5 uM after 24 hrs by gelatin degradation assay. It is filed as cell-based. To be noted: HT-1080. The essentials: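 HT1080 cells exposed to 5 µM compound for 24 h at 37 °C on fluorescent gelatin. Cells then fixed, mounted in antifade reagent and imaged by inverted fluorescence microscopy. Degradation of the fluorescent gelatin compared with control.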
Sequence of Matrix metalloproteinase 2/9 (Homo sapiens) (P08253 whole entry, looked up): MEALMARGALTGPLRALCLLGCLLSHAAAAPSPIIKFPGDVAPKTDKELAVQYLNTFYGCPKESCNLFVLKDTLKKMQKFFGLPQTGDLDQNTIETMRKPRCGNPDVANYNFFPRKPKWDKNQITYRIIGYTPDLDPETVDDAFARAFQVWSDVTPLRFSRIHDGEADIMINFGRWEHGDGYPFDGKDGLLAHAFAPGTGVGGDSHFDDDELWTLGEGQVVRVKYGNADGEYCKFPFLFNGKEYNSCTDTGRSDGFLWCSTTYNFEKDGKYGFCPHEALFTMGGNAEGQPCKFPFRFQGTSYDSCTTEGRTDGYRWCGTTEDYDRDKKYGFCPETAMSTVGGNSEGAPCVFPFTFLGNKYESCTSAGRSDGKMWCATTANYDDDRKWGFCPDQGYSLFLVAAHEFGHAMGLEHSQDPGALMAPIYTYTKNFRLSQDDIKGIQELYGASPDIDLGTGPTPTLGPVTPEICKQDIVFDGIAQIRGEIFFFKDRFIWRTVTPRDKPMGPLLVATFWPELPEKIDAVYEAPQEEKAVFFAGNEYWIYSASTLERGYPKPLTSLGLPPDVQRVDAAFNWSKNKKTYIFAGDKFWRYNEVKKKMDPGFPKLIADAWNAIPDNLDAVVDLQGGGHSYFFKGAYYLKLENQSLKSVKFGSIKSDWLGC
Sequence of Matrix metalloproteinase 2/9 (Homo sapiens) (P14780 whole entry, looked up): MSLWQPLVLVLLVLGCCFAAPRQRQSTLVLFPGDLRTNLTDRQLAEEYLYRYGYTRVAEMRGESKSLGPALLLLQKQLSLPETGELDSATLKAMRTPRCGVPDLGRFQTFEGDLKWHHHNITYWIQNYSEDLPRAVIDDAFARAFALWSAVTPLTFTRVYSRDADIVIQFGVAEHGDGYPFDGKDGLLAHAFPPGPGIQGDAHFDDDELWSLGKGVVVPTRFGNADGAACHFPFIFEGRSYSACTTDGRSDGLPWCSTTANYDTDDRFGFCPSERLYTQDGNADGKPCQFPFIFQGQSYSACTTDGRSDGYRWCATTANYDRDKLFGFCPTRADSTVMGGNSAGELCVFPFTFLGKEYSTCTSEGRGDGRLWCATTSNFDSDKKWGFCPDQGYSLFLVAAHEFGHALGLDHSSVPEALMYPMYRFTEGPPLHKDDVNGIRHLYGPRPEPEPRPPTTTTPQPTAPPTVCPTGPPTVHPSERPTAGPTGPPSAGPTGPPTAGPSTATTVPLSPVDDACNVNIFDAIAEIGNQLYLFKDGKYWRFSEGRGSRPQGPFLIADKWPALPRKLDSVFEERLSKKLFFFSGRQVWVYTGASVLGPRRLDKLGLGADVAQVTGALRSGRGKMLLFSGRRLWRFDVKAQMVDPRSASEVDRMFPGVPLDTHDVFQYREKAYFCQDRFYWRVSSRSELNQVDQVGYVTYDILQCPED

The test system of data set [9] is HT-1080. Description: Inhibition of cell migration in human HT1080 cells at 5 uM after 24 hrs by transwell migration assay. The class given is functional, cell-based. The essentials:
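Transwell migration: 8 × 10^4 HT1080 cells in serum-free medium with compound placed in upper chamber; lower chamber held DMEM with 10% FBS as attractant. After 24 h, non-migrated cells swabbed off; migrated cells stained with crystal violet and counted in five random fields, expressed as % of control.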

Activity calls are given as the source filed them. The rule behind the calls is not given here.

Sequence of Matrix metalloproteinase-9 (Homo sapiens) (P14780 whole entry): as the sequence (P14780 whole entry, looked up) above

For the compound `O=c1c(-c2c(-c3ccco3)oc3ccccc3c2=O)c(-c2ccco2)oc2ccccc12`, in [1], the inhibition (commonly the drop in the measured response relative to a control, in per cent) was “Active”.

On to `COc1cc(OC)c2c(=O)c(-c3c(-c4ccccc4)oc4cc(OC)cc(OC)c4c3=O)c(-c3ccccc3)oc2c1`, for which the inhibition result in [2] and in data set [3] was “inactive” in each case.

Regarding `COc1ccc2c(=O)c(-c3c(-c4ccccc4)oc4cc(OC)ccc4c3=O)c(-c3ccccc3)oc2c1`, the inhibition entry in [2] and in data set [3] was “inactive” in each case.

In the case of `COc1ccc(-c2oc3ccccc3c(=O)c2-c2c(-c3ccc(OC)cc3)oc3ccccc3c2=O)cc1`, the inhibition result in [2] and in data set [3] was “inactive” throughout.

Take `COc1ccccc1-c1oc2ccccc2c(=O)c1-c1c(-c2ccccc2OC)oc2ccccc2c1=O`: the inhibition entry in data set [2] and in [3] was “inactive” throughout.

As to `COc1ccc(-c2cc(=O)c3c(O)cc(O)cc3o2)cc1`, the inhibition result in [4] and in [5] was “inactive” in each case.

With `COc1ccc(-c2oc3cc(OC)cc(OC)c3c(=O)c2-c2c(-c3ccc(OC)cc3)oc3cc(OC)cc(OC)c3c2=O)cc1`, the inhibition result in [2] and in data set [3] was “inactive” in each case.

Take `COc1ccc(-c2oc3cc(O)cc(O)c3c(=O)c2-c2c(-c3ccc(OC)c(OC)c3)oc3cc(O)cc(O)c3c2=O)cc1OC`: the inhibition entry in [1] is “Active”.

With `O=c1c(-c2c(-c3ccccc3)oc3cc(O)ccc3c2=O)c(-c2ccccc2)oc2cc(O)ccc12`, the inhibition result in data set [1] and in [6] was “inactive” in each case.

`COc1ccc(-c2oc3cc(O)cc(O)c3c(=O)c2-c2c(-c3ccc(OC)cc3)oc3cc(O)cc(O)c3c2=O)cc1`: the Activity entry in data set [7] is given as “Non-toxic”. The inhibition is 60% in [4]; 90% in [5]; 90% in data set [1]; “Dose-dependent effect” in data set [2]; 90% in data set [6]; “Dose-dependent effect” in data set [3]. Further, the inhibition entry in [8] and in data set [9] was “Active” throughout.

`O=c1c(-c2c(/C=C/c3ccccc3)oc3ccccc3c2=O)c(/C=C/c2ccccc2)oc2ccccc12`: the inhibition entry in data set [1] and in data set [6] was “inactive” in each case.

Values taken from ChEMBL document CHEMBL3585295, “Synthesis and discovery of (I-3,II-3)-biacacetin as a novel non-zinc binding inhibitor of MMP-2 and MMP-9” (Bioorg Med Chem, 2015).
